High-throughput results deposited in PubChem BioAssay by Sanford-Burnham Center for Chemical Genomics.
Not all results are given here.
Apaf1 activ: activators of human Apaf-1 apoptosome; Apaf-1 apoptosome caspase-3 activation, DEVD-Rh110 fluorescence; active compounds read low; 330,000 compounds, 0.31% hits; O14727; activity change, negative = activation, % at 20 µM;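 active = activity change at or below -40% at 20 µM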
Target sequence (O14727 whole entry, looked up): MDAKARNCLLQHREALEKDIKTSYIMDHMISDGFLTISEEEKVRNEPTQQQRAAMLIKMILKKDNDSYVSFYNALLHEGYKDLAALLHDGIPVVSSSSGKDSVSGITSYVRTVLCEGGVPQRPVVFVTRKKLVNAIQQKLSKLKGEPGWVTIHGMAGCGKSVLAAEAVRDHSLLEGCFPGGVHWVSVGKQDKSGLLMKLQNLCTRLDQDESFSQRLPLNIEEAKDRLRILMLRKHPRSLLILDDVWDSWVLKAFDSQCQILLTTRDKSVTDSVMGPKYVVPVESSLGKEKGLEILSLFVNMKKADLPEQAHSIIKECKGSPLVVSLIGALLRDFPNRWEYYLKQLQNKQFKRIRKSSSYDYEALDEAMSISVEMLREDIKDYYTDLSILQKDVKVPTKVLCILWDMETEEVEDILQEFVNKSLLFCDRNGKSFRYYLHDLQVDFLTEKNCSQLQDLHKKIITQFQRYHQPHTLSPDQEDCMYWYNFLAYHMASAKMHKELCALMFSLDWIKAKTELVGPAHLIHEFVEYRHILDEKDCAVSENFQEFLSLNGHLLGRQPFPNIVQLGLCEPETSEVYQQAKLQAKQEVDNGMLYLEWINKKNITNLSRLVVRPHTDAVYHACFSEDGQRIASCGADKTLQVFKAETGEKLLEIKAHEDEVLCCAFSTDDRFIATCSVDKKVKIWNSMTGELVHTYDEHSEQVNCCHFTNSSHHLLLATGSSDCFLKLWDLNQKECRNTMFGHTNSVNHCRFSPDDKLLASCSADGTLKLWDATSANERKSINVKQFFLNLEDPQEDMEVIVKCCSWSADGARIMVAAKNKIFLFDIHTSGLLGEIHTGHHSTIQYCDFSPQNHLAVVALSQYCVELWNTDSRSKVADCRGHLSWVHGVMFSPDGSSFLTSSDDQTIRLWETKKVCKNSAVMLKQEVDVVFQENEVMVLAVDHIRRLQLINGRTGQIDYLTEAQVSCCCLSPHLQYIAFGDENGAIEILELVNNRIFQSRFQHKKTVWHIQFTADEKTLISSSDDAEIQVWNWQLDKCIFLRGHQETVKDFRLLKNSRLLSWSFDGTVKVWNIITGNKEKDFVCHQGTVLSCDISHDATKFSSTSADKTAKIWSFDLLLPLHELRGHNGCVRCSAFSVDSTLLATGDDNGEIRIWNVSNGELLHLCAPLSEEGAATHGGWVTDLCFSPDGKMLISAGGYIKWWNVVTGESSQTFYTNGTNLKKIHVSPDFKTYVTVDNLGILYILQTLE
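Material: biochemical Apaf-1 apoptosome reconstitution; Medium: 20 mM HEPES buffer, pH 7.5, containing CHAPS and BSA; Reagent: dATP, cytochrome c, and (Z-DEVD)2-Rh110 caspase-3 substrate; Times: 30 min preincubation, 50 min reaction, room temperature; Signal: Rh110 fluorescence, excitation 480 nm, emission 540 nm; Measure: Caspase-3 activity via Apaf-1.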
* marks the source's active call; other numbers are inactive results.

Screening COc1cc(NC(C)CCCN)c2ncccc2c1 (stereo unspecified) returned Apaf1 activ 92.
Screening c1ccc2c(NCCCN3CCOCC3)c3ccccc3nc2c1 returned Apaf1 activ -63*.
Cc1ccc(Cl)cc1NC1=C/C(=N\S(=O)(=O)c2cccs2)c2ccccc2C1=O was read as Apaf1 activ 95.
Screening O=C(NCCc1c[nH]c2ccccc12)OCCSS(=O)(=O)O returned Apaf1 activ -93*.
Screening N#Cc1c(N)n(CCc2ccc(F)cc2)c2nc3ccccc3nc12 returned Apaf1 activ 82.
CCCCn1c2ccccc2c2nnc(SCC(=O)NC3=NN=C(c4ccccc4)CS3)nc21 was read as Apaf1 activ -69*.
COc1ccc(CC(=O)N(C)CC(=O)Nc2c(C)cccc2C)cc1S(=O)(=O)N1CCOCC1 was read as Apaf1 activ 60.
CCN1CCCC1CNC(=O)C1CCN(Cc2nc(-c3cccc(Br)c3)oc2C)CC1 (stereo unspecified) was read as Apaf1 activ -90*.
`CCOC(=O)N1CCN(C2=C(NS(=O)(=O)c3ccc(C)cc3)C(=O)c3ccccc3C2=O)CC1` gave Apaf1 activ 86.
`CCN1/C(=C/c2ccc3cc(C)ccc3[n+]2CC)Sc2cc(C)c(C)cc21` gave Apaf1 activ 64.
`COc1cccc(-c2sc3ccccc3c2-c2ccc(OCCN(C)C)cc2)c1` gave Apaf1 activ 76.
Cc1cc(C)c(C2=CC(c3ccccc3)n3ncnc3N2)cc1C (stereo unspecified) was read as Apaf1 activ -215*.
For c1cc2c3c(cccc3c1)C(N1CCCCC1)=N2 the results were Apaf1 activ 91.
NS(=O)(=O)c1ccc(CCNC(=O)CCS(=O)(=O)c2ccc(Br)cc2)cc1 was read as Apaf1 activ -214*.
CCOc1ccc(NC(=O)CCS(=O)(=O)c2ccc(Br)cc2)cc1 was read as Apaf1 activ -109*.
COC(=O)C1=C(C)N(Cc2ccccc2)C(=NCc2cc(OC)c(OC)c(OC)c2)N[C@H]1c1ccc(Br)cc1 was read as Apaf1 activ 55.
For CCCCn1c(NC(C)=O)c(C#N)c2nc3ccccc3nc21 the results were Apaf1 activ 84.
Screening COc1ccc(C2(c3ccc(OC)cc3)NC(=O)N(CC(=O)N(C)C)C2=O)cc1 returned Apaf1 activ -131*.
Screening COc1ccc(NC(=O)[C@@H](NC(=O)N2C[C@H]3C[C@@H](C2)c2cccc(=O)n2C3)C(C)C)cc1OC returned Apaf1 activ 62.
`Cc1ccc(C)c(NC(=O)/C(C#N)=C/c2ccc(Sc3nncn3C)c([N+](=O)[O-])c2)c1` gave Apaf1 activ -217*.
For O=C(c1ccc2nc(-c3ccco3)c(-c3ccco3)nc2c1)N1CCN(c2ncccn2)CC1 the results were Apaf1 activ 57.
Screening COc1cc(OC)c2c(-c3ccccc3)cc(=O)oc2c1C(CCN1CCCC1)c1ccc2c(c1)OCO2 (stereo unspecified) returned Apaf1 activ 49.
Cc1cc(=O)n(-c2ccc3ccccc3n2)[nH]1 was read as Apaf1 activ 86.
Screening Cc1nn(Cc2c(F)c(F)c(F)c(F)c2F)c(C)c1NC(=O)c1ccc(COc2ccc(Cl)cc2Cl)o1 returned Apaf1 activ 46.
For O=C(/C=C/c1ccc(O)cc1)c1ccc(NC2=C(N3CCCCC3)C(=O)c3ccccc3C2=O)cc1 the results were Apaf1 activ 76.
Cc1cc(C)n2nc(N)c(N=Nc3ccccc3)c2n1 was read as Apaf1 activ -4.
`CCC(C)Sc1cccc(-c2nc3cc(C)ccn3c2NC2CCCCC2)c1` (stereo unspecified) gave Apaf1 activ 41.
For CC(=O)N1CCc2c(sc(NC(=O)c3cccc(N4C(=O)CCC4=O)c3)c2C(N)=O)C1 the results were Apaf1 activ 57.
`Cc1cccc(NC(=O)NCc2ccc3c(c2)cc(C)n3C)c1` gave Apaf1 activ 54.
Screening Oc1cc(NCCN2CCOCC2)cc2cccnc12 returned Apaf1 activ 92.
Screening Cn1ccc2cc3c(cc21)CCN3C(=O)Nc1cccnc1 returned Apaf1 activ 66.
`CCCCCOC(=O)c1c(N)n(CCOC)c2nc3ccccc3nc12` gave Apaf1 activ 94.
COc1ccc(CC(=O)Nc2ccc(-c3nc4cc(C)ccc4o3)c(O)c2)cc1OC was read as Apaf1 activ 42.
CCOC(=O)c1c(CSC(=N)N)n(-c2ccc(C)cc2)c2cc(Br)c(OC(C)=O)cc12 was read as Apaf1 activ 46.
`C=C(C)C(=O)Nc1cccc(C2=NOC3(C2)C[C@@H](C(N)=O)N(C(=O)C2(C)CC2)C3)c1` (stereo partly specified) gave Apaf1 activ -295*.
Screening COC(=O)CCC(=O)OC1(C)C(=O)C=C2C=C(C3CC3)N(CCCOC(C)C)C=C2C1=O (stereo unspecified) returned Apaf1 activ 53.
CC1CCN(C2=C(NS(=O)(=O)c3ccccc3)C(=O)c3ccccc3C2=O)CC1 was read as Apaf1 activ 60.
`CCOC(=O)c1c(NC(=O)N/N=C/c2ccc(O)c(OC)c2)sc(C(C)=O)c1C` gave Apaf1 activ -63*.
COc1cc(OC)c(NC2=CC(=O)C(=O)c3ccccc32)cc1Cl was read as Apaf1 activ 92.
For CCOc1ccc(/C=C/[N+](=O)[O-])c2ccccc12 the results were Apaf1 activ 80.
COc1cccc2c1C(=O)c1c(O)c3c(c(O)c1C2=O)C[C@@](O)(C(=O)CO)C[C@@H]3O[C@H]1C[C@H](N)[C@H](O)[C@H](C)O1 was read as Apaf1 activ 58.
`O=C(Cc1cc(=O)[nH][nH]1)N/N=C/c1cccc2ccccc12` gave Apaf1 activ 54.
`CCN(CC(=O)Nc1ccc(OC)cc1)C(=O)C1CCN(C(=O)c2ccc(Cl)cc2)CC1` gave Apaf1 activ 58.
Screening NC(N)=N/N=C/c1ccc(OCc2ccccc2)c(OCc2ccccc2)c1 returned Apaf1 activ 61.
Screening O=[N+]([O-])c1ccccc1-c1ccc(C(=S)N2CCCC2)o1 returned Apaf1 activ 47.
`CC(C)OCCCNC1=C(Cl)C(=O)c2ccccc2C1=O` gave Apaf1 activ 53.
Screening COc1ccc2cc1Oc1ccc(cc1)CC1c3c(cc(OC)c4c3Oc3cc5c(cc3O4)CCNC5C2)CCN1C (stereo unspecified) returned Apaf1 activ 41.
CN1CCc2c(C#N)c(N3CCCCC3)nc(NCc3ccccc3)c2C1 was read as Apaf1 activ 52.
`c1ccc(-c2sc3ccccc3c2-c2ccc(OCCN3CCCC3)cc2)cc1` gave Apaf1 activ 78.
`CC(C)C[C@@H]1CN=C(N)N1C[C@@H]1CCCN1C[C@H](C)N1C[C@@H](Cc2ccccc2)N(CCc2ccc(Cl)c(Cl)c2)C1=N` gave Apaf1 activ 63.
COc1ccc(CN2C(=O)Cc3c2nc(N)c2c(N)nc(N4CCOCC4)c(C#N)c32)cc1 was read as Apaf1 activ 86.
